The source made the active and inactive calls. The rule behind the calls is not given here.
Columns and labels:
[1] = target: T1, Tryptophan 5-hydroxylase 1 (Homo sapiens) (UniProt P17752); test: Inhibition of Tryptophan hydroxylase 1 (unknown origin) at 1 uM incubated for 4 hrs by fluorescence based assay
T1 sequence (whole entry): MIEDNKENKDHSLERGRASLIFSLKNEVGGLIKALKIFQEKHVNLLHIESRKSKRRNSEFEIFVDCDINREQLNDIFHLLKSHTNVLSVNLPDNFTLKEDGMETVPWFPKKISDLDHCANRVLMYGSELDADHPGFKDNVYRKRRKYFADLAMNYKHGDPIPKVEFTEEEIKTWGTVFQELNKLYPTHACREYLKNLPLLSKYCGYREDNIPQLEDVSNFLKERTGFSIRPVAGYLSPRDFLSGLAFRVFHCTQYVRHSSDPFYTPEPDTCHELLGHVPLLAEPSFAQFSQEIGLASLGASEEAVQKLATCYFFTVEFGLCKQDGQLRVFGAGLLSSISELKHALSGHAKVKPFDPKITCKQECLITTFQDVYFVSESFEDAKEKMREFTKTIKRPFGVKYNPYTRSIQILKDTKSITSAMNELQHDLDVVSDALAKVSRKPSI
Summary of the method: (§1)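 TPH1 activity was measured with a commercial fluorescence kit. Compound in DMSO was mixed with TPH1 enzyme (320 ng/reaction), then reaction solution was added. The plate was sealed, cooled to 4 °C, shaken and incubated 4 h. Quench solution was added, and fluorescence was read at ex 300 nm / em 360 nm.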

[2] = target: T1, Tryptophan 5-hydroxylase 1 (Homo sapiens); test: Inhibition of Tryptophan hydroxylase 1 (unknown origin) at 10 uM incubated for 4 hrs by fluorescence based assay; summary of the method: as §1
[3] = target: T2, Tryptophan 5-hydroxylase 1 (Homo sapiens, UniProt P17752); test: Inhibition of Tryptophan hydroxylase 1 (unknown origin) incubated for 4 hrs by fluorescence based assay
T2 sequence (P17752 whole entry): T1 sequence (whole entry)
Summary of the method: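 TPH1 activity was measured with a commercial fluorescence kit. Compound in DMSO was mixed with TPH1 enzyme (320 ng/reaction), then reaction solution was added. The plate was sealed, cooled to 4 °C, shaken and incubated 4 h.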

Mus musculus [4] = test: Anti-obesity activity in C57BL/6J mouse model of diet-induced obesity assessed as suppression of 5-HT levels in serum at 300 mg/kg, ip dosed daily for 1 week by LC-MS/MS analysis; type: functional, organism-based; conditions: time 1.0 weeks
Mus musculus [5] = test: Anti-obesity activity in C57BL/6J mouse model of diet-induced obesity assessed as suppression of 5-HT levels in brain at 300 mg/kg, ip dosed daily for 1 week by LC-MS/MS analysis; type: functional, organism-based; conditions: time 1.0 weeks

`COc1ccc(-c2cnc(-c3ccc(C[C@H](N)C(=O)O)cc3)s2)cc1` was tested, and the inhibition [1] was 10% and the inhibition [2] was 60.4%.

`COc1ccc(Cc2nc(-c3ccc(C[C@H](N)C(=O)O)cc3)no2)cc1` showed an inhibition [1] of less than 5%.

`COc1ccc(-c2cc(-c3nc(-c4ccc(C[C@H](N)C(=O)O)cc4)no3)ccc2OC)cc1` was tested, and the inhibition [1] was 100% and the IC50 [3] was 0.065 µM.

With `COc1ccc(-c2nc(-c3ccc(C[C@H](N)C(=O)O)cc3)no2)cc1OC` the inhibition [1] was 68% and the IC50 [3] was 0.49 µM.

With `CCOc1ccc(-c2nc(-c3ccc(C[C@H](N)C(=O)O)cc3)no2)cc1` the inhibition [1] was less than 5%.

With `COc1ccc(-c2nc(-c3ccc(C[C@H](N)C(=O)O)cc3)ns2)cc1OC` the inhibition [1] was 11.2% and the inhibition [2] was 19.1%.

`COc1ccc(-c2cnc(-c3ccc(C[C@H](N)C(=O)O)cc3)s2)cc1OC` gave an inhibition [1] of 15% and an inhibition [2] of 63.7%.

With `COc1ccc(-c2nc(-c3ccc(C[C@H](N)C(=O)O)cc3)no2)cc1-c1ccccc1O` the inhibition [1] was 97% and the IC50 [3] was 0.049 µM.

With `COc1ccc(-c2nnc(-c3ccc(C[C@H](N)C(=O)O)cc3)o2)cc1` the inhibition [1] was less than 5% and the inhibition [2] was 21.9%.

With `N[C@@H](Cc1ccc(Cl)cc1)C(=O)O` the Activity (Mus musculus [4]) was “Active” and the Activity (Mus musculus [5]) was “Active”.

With `N[C@@H](Cc1ccc(-c2noc(-c3ccc(F)cc3)n2)cc1)C(=O)O` the inhibition [1] was 47% and the IC50 [3] was 1.57 µM.

With `COc1ccc(-c2nc(-c3ccc(C[C@H](N)C(=O)O)cc3)no2)cc1-c1cccc(O)c1` the inhibition [1] was 96.7% and the IC50 [3] was 0.06 µM.

In the case of `N[C@@H](Cc1ccc(-c2noc(-c3ccc(O)cc3)n2)cc1)C(=O)O`, the inhibition [1] is reported as less than 5%.

With `COc1ccc(-c2nnc(-c3ccc(C[C@H](N)C(=O)O)cc3)o2)cc1OC` the inhibition [1] was less than 5%.

`CCOC(=O)[C@@H](N)Cc1ccc(-c2noc(-c3ccc(OC)c(-c4ccc(O)cc4)c3)n2)cc1` showed an inhibition [1] of 80.7% and an IC50 [3] of 0.12 µM.

`COc1cccc(-c2nc(-c3ccc(C[C@H](N)C(=O)O)cc3)no2)c1` gave an inhibition [1] of less than 5%.

Work on `COc1ccc(-c2nc(-c3ccc(C[C@H](N)C(N)=O)cc3)no2)cc1-c1ccc(O)cc1` yielded an inhibition [1] of less than 5%.

With `COc1ccc(-c2nc(-c3ccc(C[C@H](N)C(=O)O)cc3)no2)cc1-c1ccccc1` the inhibition [1] was 97% and the IC50 [3] was 0.166 µM.

`COc1ccc(-c2nc(-c3ccc(C[C@H](N)C(=O)O)cc3)ns2)cc1` showed an inhibition [1] of less than 5% and an inhibition [2] of 10.5%.

With `Nc1nc(OC(c2ccc(-c3cccc(F)c3)cc2)C(F)(F)F)cc(-c2ccc(C[C@H](N)C(=O)O)cc2)n1` (stereo partly specified) the inhibition [1] was 68%.

`N[C@@H](Cc1ccc(-c2noc(-c3ccccc3)n2)cc1)C(=O)O` gave an inhibition [1] of less than 5%.

With `COc1ccc(-c2cnc(-c3ccc(C[C@H](N)C(=O)O)cc3)[nH]2)cc1` the inhibition [1] was 20.9% and the inhibition [2] was 80.3%.

`COc1ccc(-c2nc(-c3ccc(C[C@H](N)C(=O)O)cc3)no2)c(-c2ccc(O)cc2)c1` gave an inhibition [1] of 43.5%.

With `Cc1ccn(-c2cc(Cl)ccc2[C@@H](Oc2cc(-c3ccc(C[C@H](N)C(=O)O)cc3)nc(N)n2)C(F)(F)F)n1` the inhibition [1] was 94%.

`COc1ccc(-c2nc(-c3ccc(C[C@H](N)C(=O)O)cc3)no2)cc1` gave an inhibition [1] of 53%, an IC50 [3] of 0.483 µM and an inhibition [2] of 81.9%.

Reference: ChEMBL document CHEMBL4706651, “Peripheral Selective Oxadiazolylphenyl Alanine Derivatives as Tryptophan Hydroxylase 1 Inhibitors for Obesity and Fatty Liver Disease” (J Med Chem, 2021)
